# Assay results of several laboratories.
# Target: Adenosine receptor A1 (ADORA1, Homo sapiens, UniProt P30542)
# Residues used in one study (P30542 1-326): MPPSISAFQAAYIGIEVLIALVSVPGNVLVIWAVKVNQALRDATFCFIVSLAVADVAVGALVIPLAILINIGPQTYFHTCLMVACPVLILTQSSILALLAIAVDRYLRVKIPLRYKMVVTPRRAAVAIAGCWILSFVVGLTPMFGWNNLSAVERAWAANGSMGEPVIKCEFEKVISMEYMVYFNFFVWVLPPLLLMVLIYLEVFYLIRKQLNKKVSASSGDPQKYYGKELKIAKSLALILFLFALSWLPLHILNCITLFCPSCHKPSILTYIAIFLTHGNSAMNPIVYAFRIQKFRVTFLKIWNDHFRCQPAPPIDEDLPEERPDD
SMILES,test,setting,quantity,result
O[C@@H]1[C@H](O)CO[C@H]1n1cnc2c(NCc3cccc(I)c3)ncnc21,"ligand displacement, radioligand",cell membranes,Ki,2080 nM
OC[C@@]12C[C@@H]1[C@@H](n1cnc3c(NC(C4CCCC4)C4CCCC4)nc(Cl)nc31)[C@H](O)[C@@H]2O,"ligand displacement, radioligand",,Ki,436 nM
CCNC(=O)C1OC(n2cnc3c(N)nc(NN=CC4CCC=CO4)nc32)C(O)C1O (centres unmarked),"ligand displacement, radioligand",cell membranes,Ki,76.4 nM
COc1cccc(Cn2c(=O)n(CC3CC3)c(=O)c3c2nc2cc(OC)ccn23)c1,"ligand displacement, radioligand",cell membranes,Ki,209 nM
C=CN1CCCn2c1nc1c2c(=O)n(C)c(=O)n1C,"ligand displacement, radioligand",cell membranes,Ki,> 10000 nM
CCCC[C@H](NC(=O)[C@H](C)c1c(C)[nH]c2ccc(O)cc12)c1ncc(-c2cc3ccccc3nc2OC)[nH]1,cell-free assay,,IC50,2730 nM
CNC(=O)[C@@]12C[C@@H]1[C@@H](n1cnc3c(NCc4cn(-c5ccc(C(=O)NCCCF)cc5)nn4)nc(Cl)nc31)[C@H](O)[C@@H]2O,"ligand displacement, radioligand",cell membranes,Ki,1380 nM
O[C@@H]1[C@H](O)CO[C@H]1n1cnc2c(NCc3cccc(Br)c3)ncnc21,"ligand displacement, radioligand",cell membranes,Ki,3300 nM
CNC(=O)[C@@]12C[C@@H]1[C@@H](n1cnc3c(NCCc4ccc(O)c(OC)c4)nc(C#Cc4ccc(Cl)s4)nc31)[C@H](O)[C@@H]2O,"cell-free assay, radioligand",,Ki,43 nM
CCCCCCN1CCCn2c1nc1c2c(=O)n(C)c(=O)n1C,"ligand displacement, radioligand",cell membranes,Ki,3800 nM
CNC(=O)[C@@]12C[C@@H]1[C@@H](n1cnc3c(NCc4cccc(C#CCCCc5cn(-c6ccc(F)c(N)c6)nn5)c4)nc(Cl)nc31)[C@H](O)[C@@H]2O,"ligand displacement, radioligand",cell membranes,Ki,640 nM
C#CCCCCC(=O)NCCNC(=O)COc1ccc(-c2nc3c([nH]2)c(=O)n(CCC)c(=O)n3CCC)cc1,"ligand displacement, radioligand",cell membranes,Ki,107 nM
C#CCNc1nc(Cl)nc2c1ncn2[C@H]1[C@H](O)[C@H](O)[C@]2(C(=O)NC)C[C@H]12,"ligand displacement, radioligand",cell membranes,Ki,400 nM
COCCN(CCOC)C(=O)[C@@]12C[C@@H]1[C@@H](n1cnc3c(N)nc(Cl)nc31)[C@H](O)[C@@H]2O,"ligand displacement, radioligand",,Ki,998 nM
